Screens deposited in PubChem BioAssay by Sanford-Burnham Center for Chemical Genomics.
In the library only some 0.6% were active in any assay of this set; here they are far more common.
PMI act hi M6P: PMI (human) activation, high substrate | P34949 | coupled PMI enzyme assay, resazurin fluorescence, 20 min; active compounds read high; 1 = untreated enzyme, 0 = substrate-free blank | activation factor at 20 µM | hit rate 0.34% among 190,000;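 active means activation factor of 2 or more at 20 µM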
Target sequence (P34949 whole entry, looked up): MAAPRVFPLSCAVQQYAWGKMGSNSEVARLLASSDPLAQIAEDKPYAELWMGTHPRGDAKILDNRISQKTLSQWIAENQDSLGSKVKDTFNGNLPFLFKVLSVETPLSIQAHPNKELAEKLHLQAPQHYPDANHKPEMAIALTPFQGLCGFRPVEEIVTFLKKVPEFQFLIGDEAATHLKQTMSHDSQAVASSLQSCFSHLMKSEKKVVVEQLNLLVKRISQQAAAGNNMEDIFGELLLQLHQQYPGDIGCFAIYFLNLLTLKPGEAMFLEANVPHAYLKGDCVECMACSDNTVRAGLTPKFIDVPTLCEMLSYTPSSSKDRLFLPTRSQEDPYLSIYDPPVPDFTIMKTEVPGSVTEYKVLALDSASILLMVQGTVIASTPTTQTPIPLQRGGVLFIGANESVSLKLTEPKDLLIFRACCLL
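Test system – human PMI in coupled enzyme assay · Timing – 20 min incubation at room temperature · Detection – Diaphorase-driven resazurin-to-resorufin fluorescence, excitation 544, emission 590 nm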
TNAP act hiacc: activators of human TNAP at high phosphate acceptor concentration. purified TNAP, CDP-star luminescence, 1 M DEA, 30 min; active compounds read high; 0 = EDTA background, 1 = DMSO-only activity. activation factor at 20 µM. P05186. 200,000 tested, under 10 active;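 active means activation factor at least 2 at 20 µM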
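Dosing: 20 µM single point. System: human TNAP. Amount: TNAP 1/800 final. Incubation: 30 min, room temperature. Read-out: TNAP activation factor scaled between EDTA and DMSO control wells. Signal: luminescence from CDP-star hydrolysis. Medium: 1 M DEA, pH 9.8, Mg2+, Zn2+. Control set: EDTA negative control, DMSO positive control.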
TNAP inh hiacc: TNAP (human) inhibition, high acceptor. hit rate 0.03% among 200,000. purified TNAP, CDP-star luminescence, 1 M DEA. inhibition, % at 20 µM. P05186. AID 1135;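 active means over 50% inhibition of tissue-nonspecific alkaline phosphatase at 20 µM in the single-dose screen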
PMI activator: activators of human phosphomannose isomerase | P34949 | purified human PMI, coupled resazurin fluorescence, 20 min; active compounds read high; 1 = vehicle control, 0 substrate-free wells | activation factor at 20 µM | hit rate 0.005% among 190,000 | AID 1214;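 active means activation factor of 2 or more at 20 µM, relative to plate controls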
TNAP inh no acc: inhibitors of human TNAP without phosphate acceptor. hit rate 0.26% among 200,000. purified TNAP, CDP-star luminescence, 30 min. inhibition, % at 20 µM. AID 1012;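 active means tissue-nonspecific alkaline phosphatase inhibition above about 50% at 20 µM in the single-dose screen, limit read from the data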
Hits are given with their value; n = inactive.

SMILES	PMI act hi M6P	TNAP act hiacc	TNAP inh hiacc	PMI activator	TNAP inh no acc
NNc1ncnc2sc3c(c12)CCC3	n	n	n	n	87.6
COCCNC(=S)NCCCNc1nc2cc3c(cc2cc1C#N)OCO3	n	n	n	n	n
Oc1ccc(N=Nc2n[nH]c(-c3ccccc3)n2)cc1	n	n	n	n	74.4
Cc1ccc(NC2CC(=O)N(c3ccc(C)cc3)C2=O)cc1 (stereo unspecified)	n	n	n	n	n
c1ccc(-c2n[nH]c3c2CCC3)cc1	n	n	n	n	73
CN(Cc1ccon1)Cc1cn(C)nc1-c1cccc(Cl)c1	n	n	n	n	n
CCn1c(SC2CCOC2=O)nnc1-c1ccc(Cl)cc1 (stereo unspecified)	n	n	n	n	n
Cc1nonc1CC(=O)N1CCCC(C(=O)c2ccc(Cl)cc2)C1 (stereo unspecified)	n	n	n	n	n
CCCCCCCCCC(=O)Nc1cccnc1	n	n	n	n	n
CC(=O)c1cccc(S(=O)(=O)NCC2CCCCC2)c1	n	n	n	n	n
Cc1cc(=O)oc2cc(OCC(=O)N/N=C/c3cc([N+](=O)[O-])ccc3O)ccc12	n	n	n	n	89
O=C(CCl)Nc1ccc(N2CCCCCC2)cc1	n	n	n	n	n
Cc1cc(C(=O)NCCc2ccccc2)c2cc(F)ccc2n1	n	n	n	n	n
COCCNc1cc(C)nc2cc(-c3ccc(C)cc3)nn12	n	n	n	n	n
COC(=O)c1c(C)nc2nonc2c1N	n	n	n	n	n
CC(=O)N1CCC(=NNc2ccnc3cc(Cl)ccc23)CC1	2.3	n	n	n	n
Cc1[nH]c(=S)c(C#N)c2c1CCCC2	2	n	n	n	n
CCn1c(SCC(=O)c2ccc(O)c(O)c2)nnc1-c1ccccc1	n	n	n	n	50
O=C(NCc1ccccc1)c1ccc(N2C(=O)C3CCCCC3C2=O)cc1 (stereo unspecified)	n	n	n	n	n
CCCSc1nc2sc3c(c2c(=O)[nH]1)CCN(Cc1ccccc1)C3	n	n	n	n	n
COc1ccc(Cn2c(=O)[nH]c3cc(C(=O)NCCc4ccc(S(N)(=O)=O)cc4)ccc3c2=O)cc1	n	n	n	n	n
O=C(CN1CCN(CC(=O)Nc2ccccc2Cl)CC1)Nc1ccc2c(c1)OCCO2	2	n	n	n	n
Cc1cc(NN)nc(NS(=O)(=O)c2ccccc2)n1	n	n	n	n	50
Cc1ccc(S(=O)(=O)NNc2ccccc2)cc1	2.1	n	n	n	n
CC(C)Cc1nn2c(N)c(/C=C3\C=Nc4ccccc43)c(=O)nc2s1	n	n	n	n	83
SMILES	PMI act hi M6P	TNAP act hiacc	TNAP inh hiacc	PMI activator	TNAP inh no acc
S=c1[nH]c(-c2ccccc2)cs1	2.1	n	n	n	n
C[C@@H]1O[C@@H](Oc2c(-c3cc(O)c(O)c(O)c3)oc3cc(O)cc(O)c3c2=O)[C@H](O)[C@H](O)[C@H]1O	n	n	n	n	51.5
COc1ccc2c(c1)CCc1c-2n[nH]c1C(=O)O	n	n	n	n	86
CCOCCCNC(=S)NCCCNc1nc2cc3c(cc2cc1C#N)OCO3	2.2	n	n	n	n
CN(N)C(=S)Nc1ccc(Cl)cc1	n	n	n	n	n
Nc1n[nH]c(-c2ccc(Br)cc2)c1Cl	n	n	n	n	81.1
COc1ccc(/C=N/NC(=O)c2cc(-c3cccn3C)n[nH]2)cc1OC	n	n	n	n	94.2
CCCCc1nc(SCC(=O)Nc2cc(C)on2)n[nH]1	n	n	n	n	56.9
CCOC(=O)c1sc(-n2[nH]c(C)cc2=O)nc1C	2.4	n	n	n	n
O=c1[nH]nc(-c2cccs2)c2ccccc12	n	n	n	n	n
Cc1ccc2c(ccc(=S)n2C)c1	2.7	n	n	n	n
Cc1ccc(S(=O)(=O)NNC(=O)CCC(=O)Nc2ccccc2)cc1	n	n	n	n	n
CC(=O)Oc1ccc(C(=O)[C@H]2[C@H]3C(=O)N(c4cccc5ccccc45)C(=O)[C@H]3[C@@H]3C=CC=NN32)cc1	n	n	n	n	n
c1ccc(-c2nc(-c3cccnc3)n[nH]2)cc1	n	n	n	n	n
Brc1cccc(-c2n[nH]c(-c3ccccc3)n2)c1	n	n	n	n	57
C=C1c2cc(OC)ccc2NC(=O)N1CC	2	n	n	n	n
CN1c2ccsc2/C(=N/NC(=O)c2c(F)cccc2F)CS1(=O)=O	n	n	n	n	n
CC1=C(C)CC(C(=O)Nc2ccc(C(=O)N3CCOCC3)cc2)C(C(=O)O)C1 (stereo unspecified)	n	n	n	n	n
O=c1[nH]c(-c2ccc(Cl)cc2)cs1	n	n	n	n	n
Cc1ccsc1C1Nc2ccccc2C(=O)N1O (stereo unspecified)	n	n	n	n	n
N#Cc1c(-c2ccco2)c2c([nH]c1=S)CCCC2	n	n	n	n	n
CCN1/C(=C/C(C)=O)Sc2ccc(OC)cc21	n	n	n	n	n
Cn1c(=O)c2cn3c(c2n(C)c1=O)C(c1ccccc1)CC(c1ccccc1)=N3 (stereo unspecified)	2	n	n	n	n
CCN(CC)N=Nc1[nH]nc2nc(C)cc(C)c12	2	n	n	n	n
CC1(C)CC(=O)c2c(-c3cccs3)n[nH]c2C1	n	n	n	n	88
SMILES	PMI act hi M6P	TNAP act hiacc	TNAP inh hiacc	PMI activator	TNAP inh no acc
O=C(O)/C=C/c1ccc(O)c(O)c1	n	n	n	n	55
N#CC1=C(N)Oc2n[nH]c(-c3ccccc3)c2C1c1ccncc1 (stereo unspecified)	n	n	n	n	53.0
O=C(Nc1ccccc1)N1CCc2scc[n+]2-c2ccccc21	n	n	n	n	69.7
Cc1ccc(NC2Sc3ccccc3NC2=O)cc1 (stereo unspecified)	2.1	n	n	n	n
CCN(CC)C(=S)SCC(=O)c1ccc(F)cc1	n	n	n	n	52
COc1ccccc1/C=C1\SC(=S)N(Nc2nc(C)cc(C)n2)C1=O	n	n	n	n	n
CC1=Nn2c(nnc2-c2cc(-c3ccccc3)n[nH]2)SC1	n	n	n	n	51
O=S(=O)(Cc1cc(NCc2ccccc2)nc(-c2ccccn2)n1)c1ccccc1	n	n	n	n	n
